Experimental data from different studies.
Lines come from different studies, so protocols differ.
MTNR1A: Melatonin receptor type 1A (MTNR1A, Homo sapiens, UniProt P48039)
FLT3: Receptor-type tyrosine-protein kinase FLT3 (FLT3, Homo sapiens, UniProt P36888)

COc1ccc(Br)c(CNc2cccnc2)c1  Ki (MTNR1A; cell-free assay): 347 nM
COc1ccc2ncn(CCNC(C)=O)c2c1  EC50 (MTNR1A; cAMP, agonist, TR-FRET): 1120 nM
COc1ccc(CN(C)C(=O)c2cc(F)c[nH]2)cc1O  EC50 (MTNR1A; cAMP, agonist, luciferase): 21.1 nM
NC(=O)c1ccc(Nc2nccc(NC3CCCCC3)n2)cc1  IC50 (FLT3; enzyme activity, inhibitor): 14 nM
Cc1cnc(-c2ccc(-c3ccc(NC(=O)Nc4c(F)cc(F)cc4F)cc3F)c3c2C(=O)NC3)[nH]1  Kd (Tyrosine-protein kinase receptor Tie-1 (TIE1, Homo sapiens, UniProt P35590); binding, competition with immobilised ligand): 18 nM
COc1cc2c(CCNC(C)=O)c[nH]c2cc1I  EC50 (MTNR1A; GTPγS binding, agonist, radiometric; cell membranes): 10 nM
Cc1cc2nc3c(=O)[nH]c(=O)nc-3n(C[C@H](O)[C@H](O)[C@H](O)COP(=O)(O)OP(=O)(O)OC[C@H]3O[C@@H](n4cnc5c(N)ncnc54)[C@H](O)[C@@H]3O)c2cc1C  Kd (Annexin A7 (Homo sapiens, UniProt P20073); binding; lysate): 30 nM
c1ccc(-c2cccc(Nc3nccc(NC4CCCCC4)n3)c2)nc1  IC50 (FLT3; enzyme activity, inhibitor): 1710 nM
Cc1cc(Nc2cc3ncccc3c(N[C@@H]3C[C@H]4CC[C@@H](C3)N4CCC#N)n2)n[nH]1  Kd (FLT3; binding, competition with immobilised ligand): 40 nM
COC(=O)c1ccc(CSc2nnc(C3CC3)[nH]2)cc1  EC50 (MTNR1A; cAMP, agonist, luciferase): 777 nM
CC(C)Nc1ccnc(Nc2cccc(-c3cnccn3)c2)n1  IC50 (FLT3; enzyme activity, inhibitor): 11 nM
CCc1ccc2scc(CCNC(C)=O)c2c1  EC50 (MTNR1A; β-arrestin recruitment, agonist): 12 nM
